Source: ChEMBL document CHEMBL1949632, “Discovery of potent and liver-selective stearoyl-CoA desaturase (SCD) inhibitors in an acyclic linker series” (Bioorg Med Chem Lett, 2012)

Experiments:
[1] = molecular target: T1, Acyl-CoA desaturase 1 (Rattus norvegicus, UniProt P07308); assay: Inhibition of rat liver microsome SCD1
T1 sequence (P07308 whole entry): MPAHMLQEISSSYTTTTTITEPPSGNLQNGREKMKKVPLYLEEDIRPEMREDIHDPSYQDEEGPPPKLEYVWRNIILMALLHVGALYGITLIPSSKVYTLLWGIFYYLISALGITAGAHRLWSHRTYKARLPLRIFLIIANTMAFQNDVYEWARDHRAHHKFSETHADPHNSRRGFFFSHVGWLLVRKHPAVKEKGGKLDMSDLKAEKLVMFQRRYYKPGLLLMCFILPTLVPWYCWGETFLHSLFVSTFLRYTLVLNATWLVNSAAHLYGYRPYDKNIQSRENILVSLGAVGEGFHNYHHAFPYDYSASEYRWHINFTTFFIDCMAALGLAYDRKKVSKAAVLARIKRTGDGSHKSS
In short: (§1)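 IC50s are the average of at least two independent titrations.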

[2] = Oral bioavailability in C57BL/6 mouse at 10 mg/kg; format: ADME, organism-based, C57BL6; conditions: in vivo
In short: (§2)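 C57BL6 mice dosed orally at 10 mg/kg in 0.5% methocel; plasma PK followed over 0–6 h, giving oral bioavailability (F) and AUC0–6h.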

[3] = AUC (0 to 6 hrs) in C57BL/6 mouse at 10 mg/kg, po; format: ADME, organism-based, C57BL6; design: time < 6 hr, dose 10 mg/kg, route oral; conditions: plasma; in short: as §2
[4] = molecular target: Acyl-CoA (8-3)-desaturase (Homo sapiens, UniProt O60427); assay: Inhibition of delta-5 desaturase expressed in HepG2 cells; format: cell-based
Acyl-CoA (8-3)-desaturase, sequence (O60427 whole entry): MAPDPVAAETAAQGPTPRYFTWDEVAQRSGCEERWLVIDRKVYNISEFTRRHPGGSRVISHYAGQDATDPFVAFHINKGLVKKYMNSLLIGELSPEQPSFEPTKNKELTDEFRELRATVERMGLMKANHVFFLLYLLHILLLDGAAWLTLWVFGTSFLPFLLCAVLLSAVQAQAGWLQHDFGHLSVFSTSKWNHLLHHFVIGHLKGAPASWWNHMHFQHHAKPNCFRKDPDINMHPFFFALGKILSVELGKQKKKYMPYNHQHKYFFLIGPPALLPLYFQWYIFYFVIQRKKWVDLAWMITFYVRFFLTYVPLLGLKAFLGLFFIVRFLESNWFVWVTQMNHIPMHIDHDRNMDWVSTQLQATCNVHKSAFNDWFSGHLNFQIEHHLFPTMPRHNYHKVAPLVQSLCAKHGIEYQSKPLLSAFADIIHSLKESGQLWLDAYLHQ

[5] = molecular target: T2, Stearoyl-CoA desaturase (Homo sapiens, UniProt O00767); assay: Inhibition of human SCD1
T2 sequence (O00767 whole entry): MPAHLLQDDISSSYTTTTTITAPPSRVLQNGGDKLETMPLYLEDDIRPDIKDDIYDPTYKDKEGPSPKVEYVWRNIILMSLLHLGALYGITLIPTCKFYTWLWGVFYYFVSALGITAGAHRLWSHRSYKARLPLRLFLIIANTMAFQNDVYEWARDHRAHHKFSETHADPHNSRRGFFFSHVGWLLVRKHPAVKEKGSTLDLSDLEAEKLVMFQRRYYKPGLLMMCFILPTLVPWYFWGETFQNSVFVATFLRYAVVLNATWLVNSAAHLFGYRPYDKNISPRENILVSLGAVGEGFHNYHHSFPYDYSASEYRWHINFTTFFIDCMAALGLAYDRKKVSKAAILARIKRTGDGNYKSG

[6] = Stability in rat hepatocytes assessed as compound remaining after 2 hrs; format: ADME, cell-based, Hepatocyte; conditions: read-out: Stability
In short: (§3)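 Fresh mouse or rat hepatocytes, 2 million cells/mL in Krebs-Henseleit buffer, incubated at 37 °C for 2 h under 95% O2/5% CO2. Parent compound remaining measured.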

[7] = molecular target: T2, Stearoyl-CoA desaturase; assay: Inhibition of SCD1 in OATP-deficient human HepG2 cells by whole cell assay; format: cell-based
[8] = Stability in mouse hepatocytes assessed as compound remaining after 2 hrs; format: ADME, cell-based, Hepatocyte; conditions: read-out: Stability; in short: as §3
[9] = test system: Mus musculus; assay: Inhibition of SCD1 in mouse liver assessed as reduction in conversion of [14C]stearic acid to [14C]oleic acid at 60 mg/kg, po measured after 3 hrs; format: functional
In short: (§4)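 Mouse liver pharmacodynamic model. Mice (n = 5) on high-carbohydrate diet, dosed orally; [1-14C]-stearic acid tracer given intravenously. Liver lipid 14C-oleic/14C-stearic ratio (SCD activity index) and liver drug concentration determined 3 h post dose. % inhibition is relative to vehicle-treated animals.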

[10] = molecular target: T3, Acyl-CoA 6-desaturase (Homo sapiens, UniProt O95864); assay: Inhibition of delta-6 desaturase expressed in HepG2 cells; format: cell-based
T3 sequence (O95864 whole entry): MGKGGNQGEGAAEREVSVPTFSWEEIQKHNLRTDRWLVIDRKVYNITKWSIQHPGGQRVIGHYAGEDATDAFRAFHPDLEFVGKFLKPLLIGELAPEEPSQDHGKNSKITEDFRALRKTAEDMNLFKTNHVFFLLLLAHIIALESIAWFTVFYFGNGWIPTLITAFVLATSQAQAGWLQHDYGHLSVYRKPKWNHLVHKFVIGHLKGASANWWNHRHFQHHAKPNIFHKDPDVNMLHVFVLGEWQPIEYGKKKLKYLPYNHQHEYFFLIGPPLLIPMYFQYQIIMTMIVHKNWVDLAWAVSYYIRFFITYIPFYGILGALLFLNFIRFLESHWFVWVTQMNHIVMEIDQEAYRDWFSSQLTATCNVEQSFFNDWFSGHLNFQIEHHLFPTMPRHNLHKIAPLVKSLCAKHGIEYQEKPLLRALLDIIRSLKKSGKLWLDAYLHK

[11] = Drug uptake in mouse liver at 60 mg/kg, po measured after 3 hrs; format: ADME, organism-based; design: dose 60 mg/kg, route oral; conditions: read-out: Drug uptake; in short: as §4
[12] = molecular target: T1, Acyl-CoA desaturase 1; assay: Inhibition of SCD1 in rat hepatocytes expressing OATP; format: cell-based, Hepatocyte; in short: as §1
[13] = molecular target: Acyl-CoA desaturase 1 (Mus musculus) (UniProt P13516); assay: Inhibition of SCD1 in mouse SCD1 enzyme assay
[14] = Drug uptake in mouse liver at 10 mg/kg, po after 6 hrs; format: ADME, organism-based; design: dose 10 mg/kg, route oral; conditions: read-out: Drug uptake
In short: (§5)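 Tissue distribution study. Mice (n = 2) given 10 mg/kg orally; liver, plasma, shaved skin and Harderian gland concentrations measured 6 h post dose.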

[15] = Drug uptake in mouse shaved skin at 10 mg/kg, po after 6 hrs; format: ADME, organism-based, Zone of skin; design: dose 10 mg/kg, route oral; conditions: read-out: Drug uptake; in short: as §5
[16] = Drug uptake in mouse liver at 2 mg/kg, po measured after 3 hrs; format: ADME, organism-based; design: dose 2 mg/kg, route oral; conditions: read-out: Drug uptake; in short: as §4
[17] = Drug uptake in mouse harderian glands at 10 mg/kg, po after 6 hrs; format: ADME, organism-based, Harderian gland; design: dose 10 mg/kg, route oral; conditions: read-out: Drug uptake; in short: as §5
[18] = test system: Mus musculus; assay: Inhibition of SCD1 in mouse liver assessed as reduction in conversion of [14C]stearic acid to [14C]oleic acid after at 10 mg/kg, po after 3 hrs; format: functional; in short: as §4
[19] = Drug uptake in mouse liver at 10 mg/kg, po after 3 hrs; format: ADME, organism-based; design: dose 10 mg/kg, route oral; conditions: read-out: Drug uptake; in short: as §4
[20] = test system: Mus musculus; assay: Inhibition of SCD1 in mouse liver assessed as reduction in conversion of [14C]stearic acid to [14C]oleic acid at 2 mg/kg, po measured after 3 hrs; format: functional; in short: as §4
[21] = Drug uptake in mouse plasma at 10 mg/kg, po after 6 hrs; format: ADME, organism-based; design: dose 10 mg/kg, route oral; in short: as §5
[22] = test system: Mus musculus; assay: Inhibition of SCD1 in mouse liver assessed as reduction in conversion of [14C]stearic acid to [14C]oleic acid after at 0.4 mg/kg, po after 3 hrs; format: functional; in short: as §4
[23] = Drug uptake in mouse liver at 0.4 mg/kg, po after 3 hrs; format: ADME, organism-based; design: dose 0.4 mg/kg, route oral; conditions: read-out: Drug uptake; in short: as §4

SMILES | IC50 [1] [nM] | IC50 [7] [nM] | IC50 [12] [nM] | concentration at 6 h [14] [nM] | concentration at 6 h [15] [nM] | concentration at 3 h [16] [nM] | concentration at 6 h [17] [nM] | inhibition in vivo at 2 mg/kg [20] [%] | concentration at 6 h [21] [nM] | also measured
O=C(O)Cn1nnc(-c2cc(OCCCOc3cc(F)ccc3Br)no2)n1 | 13 | 7740 | 213 | 230 | – | – | – | – | – | bioavailability [2]: 10%; AUC(0-t) at 6 h [3]: 1 µM·h; IC50 [4]: > 20000 nM; IC50 [5]: 41 nM; remaining at 2 h [6]: 55%; remaining at 2 h [8]: 75%; inhibition in vivo at 60 mg/kg [9]: 85%; IC50 [10]: > 20000 nM; concentration at 3 h [11]: 7800 nM; IC50 [13]: 10 nM
O=C(O)Cn1nnc(-c2cnc(OCCCOc3cc(F)ccc3Br)s2)n1 | 5 | 3870 | 176 | 8070 | 240 | 7600 | 590 | 49 | 1080 | bioavailability [2]: 32%; AUC(0-t) at 6 h [3]: 11.4 µM·h; remaining at 2 h [6]: 94%; inhibition in vivo at 10 mg/kg [18]: 79%; concentration at 3 h [19]: 28600 nM
O=C(O)Cn1nnc(-c2cc(OCCCCOc3cc(F)ccc3Br)no2)n1 | 248 | > 40000 | – | – | – | – | – | – | – | –
O=C(O)Cn1nnc(-c2cc(OCCOc3cc(F)ccc3Br)no2)n1 | 226 | > 40000 | – | – | – | – | – | – | – | –
O=C(O)Cn1nnc(-c2cnc(OCCCOc3cc(OC(F)(F)F)ccc3Br)s2)n1 | 2 | 969 | 91 | 13700 | 300 | 4200 | 1850 | 81 | 770 | inhibition in vivo at 10 mg/kg [18]: 91%; concentration at 3 h [19]: 18300 nM
Cc1nc(OCCCOc2cc(F)ccc2Br)sc1-c1nnn(CC(=O)O)n1 | 22 | 20500 | 945 | – | – | – | – | – | – | –
O=C(O)Cn1nnc(-c2cc(N3CCC(Oc4cc(F)ccc4Br)CC3)no2)n1 [MK-8245] | – | – | – | 2700 | 70 | 4900 | 130 | 89 | 30 | inhibition in vivo at 0.4 mg/kg [22]: 49%; concentration at 3 h [23]: 1600 nM
O=C(O)Cn1nnc(-c2cc(OCCOCc3cc(F)ccc3Br)no2)n1 | 305 | > 100000 | – | – | – | – | – | – | – | –
O=C(O)Cn1nnc(-c2nnc(OCCCOc3cc(F)ccc3Br)s2)n1 | 26 | > 60000 | – | – | – | – | – | – | – | –
